From ChEMBL document CHEMBL1142352, “Chemical resolution of +/- -calanolide A, +/- -cordatolide A and their 11-demethyl analogues” (Bioorg Med Chem Lett, 2008) come the findings set out here.

For series [1], the system named is Human immunodeficiency virus 1. Put plainly: Antiviral activity against HIV1 at 10 uM by luciferase assay. It is filed as functional. The following applies: for inhibition at 10 µM: Human immunodeficiency virus 1. The method, boiled down:
(§1)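 Pseudotyped HIV-1 assay: drug was serially diluted from 10 µM down to 0.1 nM and tested against 100 TCID50 of HIV ADA infecting TZM CD4+ CCR5+ cells. Infection was read on day 3 post-infection as reporter luciferase activity using a commercial kit, and results are given as percent inhibition. Controls were infected cells without drug, a pseudovirus with a non-specific envelope, and an RT inhibitor.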

For series [2], the system named is Vero. Kind of series: Cytotoxicity against african green monkey Vero cells at 10 uM. It is filed as cell-based. The following applies: chlorocebus sabaeus. The method, boiled down:
(§2)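 Microtiter cytotoxicity assay run in parallel on Vero and TZM CD4+ CCR5+ cells. Serially diluted drug was applied, and viability was measured with a commercial cell viability assay. Values are reported as percent reduction in cell viability.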

Series [3] deals with Human immunodeficiency virus 1. Kind of series: Antiviral activity against HIV1 at 1.0 uM by luciferase assay. It counts as functional. As to conditions: for inhibition at 1 µM: Human immunodeficiency virus 1. The method, boiled down: as §1
Series [4] deals with Vero. Put plainly: Cytotoxicity against african green monkey Vero cells at 1.0 uM. It counts as cell-based. The following applies: chlorocebus sabaeus. The method, boiled down:
as §2

Series [5] concerns Mycobacterium tuberculosis. Put plainly: Antimicrobial activity against Mycobacterium tuberculosis. It is filed as functional.

Values after ≈ are worked out from the molar mass of the structure shown.

For orientation: inhibition means the change of the read-out against control, counted positive when it falls. What is called Inhibition is the change of the read-out against control, counted positive when it falls. Compound `CCCc1cc(=O)oc2c3c(c4c(c12)OC(C)(C)C=C4)O[C@H](C)[C@@H](C)[C@@H]3O` (racemic) [CALANOLIDE A] displayed an inhibition at 10 µM in series [1] of 97%. Also, the Activity with Vero [2] and in the series with Vero [4] was 0% throughout. This compound came in with an Inhibition in series [3] of 81%.
In turn, `CCCc1cc(=O)oc2c3c(c4c(c12)OC(C)(C)C=C4)O[C@H](C)C[C@@H]3O` [(+)-11-DEMETHYL CALANOLIDE A] returned an inhibition at 10 µM in series [1] of 98%. Also, the Activity in the series on Vero [2] is listed as 54%; in the series with Vero [4], 0%. For the same compound, in series [3], the inhibition at 1 µM is 75%.
For `Cc1cc(=O)oc2c3c(c4c(c12)OC(C)(C)C=C4)O[C@H](C)C[C@@H]3O` [(+)-11-DEMETHYL CORDATOLIDE A], in that order: 0%, 0%, 0% and 0%.
For `Cc1cc(=O)oc2c3c(c4c(c12)OC(C)(C)C=C4)O[C@H](C)[C@@H](C)[C@@H]3O` [(+)-CORDATOLIDE A] the same measures were 85%, 0%, 0% and 44%.
Turning to `CCCc1cc(=O)oc2c3c(c4c(c12)OC(C)(C)C=C4)O[C@@H](C)C[C@H]3O` [(-)-11-DEMETHYL CALANOLIDE A], in series [1], testing at 10 µM gave an inhibition of 0%. Besides, the Activity in the series on Vero [2] and in the series on Vero [4] was 0% in each case. This compound also gave an inhibition at 1 µM in series [3] of 0%.
As to `Cc1cc(=O)oc2c3c(c4c(c12)OC(C)(C)C=C4)O[C@@H](C)C[C@H]3O` [(-)-11-DEMETHYL CORDATOLIDE A], in series [1], the inhibition at 10 µM was found to be 0%. Moreover, the Activity in the series with Vero [2] and in the series on Vero [4] was 0% each time. Further, at 1 µM the inhibition in series [3] was 0%.
`CCCc1cc(=O)oc2c3c(c4c(c12)OC(C)(C)C=C4)O[C@@H](C)[C@H](C)[C@H]3O` [(-)-CALANOLIDE A] gave an inhibition at 10 µM in series [1] of 97%. For the same compound, the Activity with Vero [2] and in the series on Vero [4] was 0% in each case. This compound also gave an inhibition at 1 µM in series [3] of 67%.
For `Cc1cc(=O)oc2c3c(c4c(c12)OC(C)(C)C=C4)O[C@@H](C)[C@H](C)[C@H]3O` [(-)-CORDATOLIDE A], the inhibition at 10 µM in series [1] came out at 0%. The Activity with Vero [2] and in the series with Vero [4] was 0% throughout. Testing at 1 µM in series [3] gave an inhibition of 0%.
As a reminder, the MIC is the least concentration at which growth counts as inhibited. Consider `CCCc1cc(=O)oc2c3c(c4c(c12)OC(C)(C)C=C4)O[C@H](C)[C@@H](C)[C@@H]3O` [CALANOLIDE A], for which the Inhibition in series [1] is reported as 98%. The Activity in the series on Vero [2] stood at 6%; with Vero [4] it was 1%. The minimal inhibitory concentration (MIC) in series [5] amounted to 3.13 mg/L (≈ 8.45 µM). The inhibition at 1 µM in series [3] was 86%.
